Screening data deposited in PubChem BioAssay by several laboratories.
UCH37 inh: inhibitors of human UCH37 deubiquitinase, primary screen, biochemical, Ub-AMC cleavage, fluorescence; Ubiquitin carboxyl-terminal hydrolase isozyme L5 (Homo sapiens), Q9Y5K5; purified proteasome/UCH37; inhibition, % (concentration not given with the values); 330,000 compounds, 0.33% hits; AID 588478, 2011;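 active = mean inhibition over replicate wells above about 20%, limit read from the data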
Target sequence (Q9Y5K5 whole entry, looked up): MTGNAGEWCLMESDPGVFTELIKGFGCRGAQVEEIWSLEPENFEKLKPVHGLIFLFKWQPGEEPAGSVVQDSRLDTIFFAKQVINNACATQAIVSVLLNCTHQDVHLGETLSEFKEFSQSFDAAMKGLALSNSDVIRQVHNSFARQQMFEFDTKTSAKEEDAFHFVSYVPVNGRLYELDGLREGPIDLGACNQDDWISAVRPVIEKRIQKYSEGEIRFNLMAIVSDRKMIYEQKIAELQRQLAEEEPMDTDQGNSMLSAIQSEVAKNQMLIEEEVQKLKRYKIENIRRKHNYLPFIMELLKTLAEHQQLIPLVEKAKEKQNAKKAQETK
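Reagent: Ub-AMC substrate; assay system: Proteasome-associated human UCH37 deubiquitinase; controls: no-proteasome and no-compound wells; read-out: % inhibition of Ub-AMC cleavage fluorescence; timing: 30 min preincubation with enzyme, 25 min cleavage at room temperature; signal: AMC fluorescence from Ub-AMC cleavage, excitation 355 nm, emission 460 nm; buffer or medium: Tris-HCl pH 7.4 plus ovalbumin, ATP-MgCl2, DTT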
CRFBP-R2 agonist: agonists of CRF-BP/CRF-R2 complex, primary screen, cell-based, HEK293, calcium dye fluorescence, uHTS | CRF-binding protein / CRF receptor 2 complex (human) | calcium dye fluorescence (FLIPR); percent of saturating CRF peptide response | activation, % at 13.2 µM | 350,000 compounds, 0.46% hits | AID 588473, 2011;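 active = activation of at least 50%, plus an integration ratio under a set limit after plate pattern correction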
hiPSC survival: enhancers of single-cell hiPSC survival, primary screen, ATPlite luminescence; 100% = ROCK inhibitor wells, 0% = DMSO; survival enhancement, % at 20 µM; 360,000 compounds, 0.044% hits; AID 602274, 2012; in the data active = survival enhancement above about 18%;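 also: cells exposed to compounds for 16 hours before the ATP read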
CRFBP-R2 block: antagonists of CRF-BP/CRF-R2 complex, primary screen, cell-based, HEK293, calcium dye fluorescence, uHTS; CRF-induced calcium fluorescence; inhibition, % at 11.8 µM; 350,000 compounds, 0.59% hits; AID 588475, 2011;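 active = inhibition of the ligand-induced calcium signal above about 50% at the single tested concentration, limit read from the data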
Cardio protect: cardioprotection against H2O2-induced cell death, primary screen, uHTS, H9c2 cells, ATPLite luminescence; H9c2 cardiomyocytes, H2O2 injury protection, 2 h; protection from H2O2 cell death, % at 20 µM; 360,000 compounds, 0.63% hits;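 active = compounds giving at least 50% protection of heart cells from peroxide-induced death in the single-dose screen, raw or plate-pattern-corrected value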
beta cell repl: inducers of MIN6 beta-cell proliferation, primary screen, ATP luminescence, uHTS; MIN6 cells proliferation, ATPlite luminescence, 48 h; cells starved in 0.2% serum; 100% = growth in 10% serum; proliferation, % at 10 µM; 330,000 compounds, 0.29% hits; AID 2380, 2010;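 active = compounds whose signal lies at least 3.5 SD above the mean of all wells on their plate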
UCH37 reconfirm: retest of human UCH37 deubiquitinase inhibitors, confirmation, biochemical, Ub-AMC cleavage rate, fluorescence; Proteasome-bound UCH37; shares compounds with UCH37 inh; AID 624100, 2012; 480 compounds, 27% hits; inhibition, % at 20 µM;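 active = average inhibition over replicates above about 50%, so the earlier screening hit is confirmed, limit read from the data; inactive = the rest, counted as false positives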;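 also: based on cleavage rate fitted by regression over a 30 min kinetic read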
A number is an active result; i = inactive; nt = not tested or not shown. Hits are enriched below; roughly 2.1% of the tested compounds scored in any of these assays.

SMILES	UCH37 inh	CRFBP-R2 agonist	hiPSC survival	CRFBP-R2 block	Cardio protect	beta cell repl	UCH37 reconfirm
O=S(=O)(NCc1ccc(F)cc1)c1ccccc1Br	35	i	i	i	i	i	i
O=C(COC(=O)c1ccc([N+](=O)[O-])s1)NCc1ccccc1	39	i	i	i	i	i	i
O=C1NC(=S)S/C1=C\C=C\c1ccc([N+](=O)[O-])o1	28	i	i	i	i	nt	i
Cc1ccc(NC(=O)CN2C(=O)S/C(=C/c3ccc(O)c([N+](=O)[O-])c3)C2=O)cc1C	28	i	i	i	i	i	i
COc1ccc(NC(=O)C2CCCCN2N)cc1OC (stereo not drawn)	29	i	i	i	i	i	i
CCC(=NNc1ccccc1[N+](=O)[O-])c1ccc(O)cc1	i	nt	nt	nt	nt	nt	nt
COc1ccc(Br)cc1C(=O)Nc1cccc(-c2nnc(-c3ccco3)o2)c1	i	i	i	i	i	i	nt
CCOc1cc(C=NN2CCOCC2)ccc1OCc1ccc(C(=O)OC)o1	i	nt	nt	nt	nt	nt	nt
COc1cccc(C=NNC(=O)c2ccc(N3CCCC3=O)cc2)c1	i	nt	nt	nt	nt	nt	nt
CC(=O)N(N=C1Sc2ccccc2C1=O)c1ccccc1C	83	nt	nt	nt	nt	nt	62
CC(C)=CCCC(C)NC(=O)NC1CCCCC1 (stereo not drawn)	21	i	i	i	i	i	67
CCOC(=O)NN=C(C)c1ccc([N+](=O)[O-])o1	i	nt	nt	nt	nt	nt	nt
O=C(NN=Cc1ccco1)c1ccc(Br)o1	i	nt	nt	nt	nt	nt	nt
Cc1ccc(C(C[N+](=O)[O-])c2c(C)[nH]n(-c3ccccc3)c2=O)cc1 (stereo not drawn)	53	i	i	i	i	i	i
O=C1C(Nc2cccc(O)c2)=C(N2CCCCC2)C(=O)c2ccccc21	31	i	i	i	i	i	i
CC1(C)CC(C(=O)NCCC(c2ccccc2)c2ccco2)CCO1 (stereo not drawn)	i	i	i	i	i	i	nt
CCCCNC(=O)c1onc(CSc2ccc(Cl)cc2)c1C(=O)NCCCC	36	i	i	i	i	i	i
CC1=NN(c2ccccc2)C(=O)/C1=C/C=C/C=C/N(C)C	32	i	i	i	i	i	i
O=C(OCc1nnc(-c2ccccc2)o1)c1ccc([N+](=O)[O-])s1	80	i	i	i	52	i	i
CCOC(=O)c1c(N=CC2C(=O)CC(C)(C)CC2=O)sc2c1CCCC2	i	nt	nt	nt	nt	nt	nt
O=C1C=C(NCc2ccccc2)c2ccccc2C1=O	53	i	i	i	i	nt	i
CC(=O)Nc1ccc(C=NNc2ccc(S(=O)(=O)Nc3ccccc3C(=O)O)cc2[N+](=O)[O-])cc1	i	i	i	i	i	i	nt
COc1ccc(NC(=O)/C=C/c2c(Cl)nc3ccccn23)cc1	37	i	i	i	i	i	i
CC(C)c1ccc(S(=O)(=O)N=C2C=C(Sc3ncn[nH]3)C(=O)c3ccccc32)cc1	67	nt	nt	nt	nt	nt	62
Cc1ccc(C(=O)Nc2nnc(CC(=O)NN=Cc3ccncc3)s2)cc1	i	nt	nt	nt	nt	nt	nt
SMILES	UCH37 inh	CRFBP-R2 agonist	hiPSC survival	CRFBP-R2 block	Cardio protect	beta cell repl	UCH37 reconfirm
COc1ccc(S(=O)(=O)N2CCOCC2)cc1NC(=O)COC(=O)c1ccc([N+](=O)[O-])s1	62	i	i	i	i	i	i
CN(C)/C=C1/NC(=S)NC1=O	27	i	i	i	i	i	i
CCCOc1ccc(Cc2nn3c(=O)c(=Cc4ccco4)sc3nc2=O)cc1	i	nt	nt	nt	nt	nt	nt
CC(=O)N(N=C1Sc2ccccc2C1=O)c1ccccc1	31	nt	nt	nt	nt	nt	i
CON=C(Cn1ncc(N2CCCC2)c(Cl)c1=O)c1ccc(Cl)cc1	i	nt	nt	nt	nt	nt	nt
CC(=NNc1nccnc1Cl)c1ccc(F)cc1	i	nt	nt	nt	nt	nt	nt
Cc1cccc(C)c1NC(=O)COC(=O)c1ccc([N+](=O)[O-])o1	29	i	i	i	i	i	i
Cc1cc2ccccc2c(=O)n1CC(=O)NCCC1=CCCCC1	55	i	i	i	i	i	67
Cc1ccc(S(=O)(=O)N=Nc2c(O)[nH]c3ccccc23)cc1	i	i	i	i	i	i	nt
CCNC(=S)NN=Cc1sc(N2CCCCC2)nc1-c1cccs1	i	nt	nt	nt	nt	nt	nt
O=C1CNC(=O)/C1=C\N1CCCCC1	i	i	i	i	i	i	nt
CCN(CC)S(=O)(=O)c1cccc(C(=O)NN=Cc2c(C)nn(-c3ccccc3)c2Cl)c1	i	nt	nt	nt	nt	nt	nt
CC1(C)OC(c2ccccc2)=C/C(=C/C=Nc2ccccc2)O1	48	i	i	i	i	i	i
O=C1C=C(Nc2ccccc2O)c2ccccc2C1=O	81	i	i	i	i	i	85
O=C(NC1CCCCC1)C(=NO)c1ccccn1	i	nt	nt	nt	nt	nt	nt
O=C1C=C(Nc2ccc(F)cc2)c2ccccc2C1=O	57	i	i	i	i	i	i
COc1ccc(C(C)=O)cc1CSc1nncn1C	i	i	i	i	i	i	nt
Cc1cc(C)n(CC(=O)NN=Cc2ccccn2)n1	i	nt	nt	nt	nt	nt	nt
CCCCNC(=O)c1c(CSc2ccc(Cl)cc2)noc1C(=O)NCCC	i	i	i	i	i	i	nt
COc1ccc(C=NN2CCOCC2)cc1COc1ccc(F)cc1	i	nt	nt	nt	nt	nt	nt
Cc1ccccc1NC1=C/C(=N\S(=O)(=O)c2cccs2)c2ccccc2C1=O	78	i	i	i	i	i	i
O=C(COC(=O)c1ccc([N+](=O)[O-])s1)Nc1ccc(F)cc1	67	i	i	i	i	i	77
NS(=O)(=O)c1ccc(N=Nc2c[nH]c(=O)c(O)c2)cc1	33	i	i	i	i	i	i
